Source: PubChem BioAssay
PAFAH2 FP inh = PAFAH2 (human) inhibition; Q99487; recombinant PAFAH2, FP-rhodamine activity probe, fluorescence polarization; inhibition, % at 3.39 µM; 340,000 tested, 0.99% active; AID 492956;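 active = inhibition above the mean over all tested compounds plus 3 SD, cut at about 30% in these data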;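 note: inhibitors block probe labeling of enzyme so polarization drops; 0% = enzyme with DMSO and 100% = wells lacking PAFAH2 protein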
pPAFAH FP inh = inhibitors of human plasma PAF acetylhydrolase (pPAFAH); 330,000 tested, 1.5% active; inhibition, % at 3.39 µM; Q13093; recombinant pPAFAH, FP-rhodamine probe fluorescence polarization; AID 463082;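 active = inhibition above the mean inhibition across the screen plus 3 SD, cut at about 25% in these data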;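 note: inhibitors block binding of the rhodamine activity-based probe so polarization drops; 0% = enzyme with DMSO and 100% = wells lacking pPAFAH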
ARFGAP1 inhibitor = inhibits rat ARF GTPase activating protein 1. Q62848. Arfgap1-stimulated ARF1 GTP hydrolysis, GDP FP detection. inhibition, % at 16.5 µM. 360,000 tested, 0.26% active. AID 651572;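 active = inhibition above a per-plate limit, mean inhibition of low control wells plus 3 SD, cut at about 25% in these data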;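 note: 0% = DMSO wells with enzyme and 100% = wells lacking Arfgap1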
Target sequence (Q62848 1-136 limits assumed): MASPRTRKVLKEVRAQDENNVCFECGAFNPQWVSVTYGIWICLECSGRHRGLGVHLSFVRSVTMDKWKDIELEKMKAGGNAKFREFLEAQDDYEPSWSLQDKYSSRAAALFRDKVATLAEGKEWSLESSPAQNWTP
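Material: rat Arfgap1 GAP domain (His6, aa 1-136), purified enzyme. Also added: human ARF1(Δ1-17)-GTP substrate. Compound dosing: 16.5 µM single point, 1.26% DMSO. Timing: enzyme reaction 120 min at 25 °C after 20 min preincubation. Signal: GDP detection by fluorescence polarization. Read-out basis: percent inhibition of GAP-stimulated GDP formation, scaled between DMSO and no-Arfgap1 medians.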
PAFAH1B3 inh = PAFAH1B3 (human) inhibition; AID 492972; 340,000 tested, 0.28% active; inhibition, % at 3.39 µM; Q15102; recombinant PAFAH1B3, FP-rhodamine probe, fluorescence polarization;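 active = inhibition above the screen-wide average of all tested compounds plus 3 SD, cut at about 25% in these data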;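 note: 0% = enzyme with DMSO only and 100% = wells lacking PAFAH1B3 protein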
Target sequence (Q15102 whole entry, looked up): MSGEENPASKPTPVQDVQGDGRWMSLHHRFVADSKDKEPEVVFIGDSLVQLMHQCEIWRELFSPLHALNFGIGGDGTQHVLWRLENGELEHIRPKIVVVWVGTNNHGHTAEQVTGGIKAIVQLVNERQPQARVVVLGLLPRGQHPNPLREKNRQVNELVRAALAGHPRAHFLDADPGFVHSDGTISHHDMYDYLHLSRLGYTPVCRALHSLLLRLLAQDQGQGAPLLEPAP
ASAP1 GAP inh = ASAP1 ArfGAP inhibition | Q9ULH1 | ASAP1-stimulated ARF1 GTP hydrolysis, GDP FP detection | inhibition, % at 16.5 µM | 360,000 tested, 0.19% active | AID 624377; in the data active = inhibition above about 25%;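 note: 0% = vehicle with enzyme and substrate and 100% = no enzyme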
PAFAH1B2 inh = blocks human PAF acetylhydrolase 1b catalytic subunit 2. recombinant PAFAH1B2, FP-rhodamine activity probe, fluorescence polarization. P68402. 340,000 tested, 1.2% active. inhibition, % at 3.39 µM;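 active = inhibition above the mean of all tested compounds plus 3 SD, cut at about 24% in these data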;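 note: 0% = enzyme with DMSO and 100% = wells lacking PAFAH1B2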
Target sequence (P68402 whole entry, looked up): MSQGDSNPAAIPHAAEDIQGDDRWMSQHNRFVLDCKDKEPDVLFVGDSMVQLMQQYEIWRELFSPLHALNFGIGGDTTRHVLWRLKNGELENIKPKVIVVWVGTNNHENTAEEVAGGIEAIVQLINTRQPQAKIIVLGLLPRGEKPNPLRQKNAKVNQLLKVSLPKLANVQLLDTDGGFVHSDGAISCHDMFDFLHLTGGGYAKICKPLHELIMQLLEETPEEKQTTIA
PAFAH2 confirm = PAFAH2 (human) inhibition, confirmed; recombinant PAFAH2, FP-rhodamine activity probe, fluorescence polarization; shares compounds with PAFAH2 FP inh; inhibition, % at 3.39 µM; 2,300 tested, 65% active; AID 493030;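 active = mean inhibition over three repeats above a set limit taken from the earlier primary screen, cut at about 30% in these data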;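 note: inhibitor blocks binding of rhodamine activity probe so polarization falls; 0% = enzyme with DMSO and 100% = wells lacking PAFAH2 protein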
Starred values were filed as active, the others as inactive; · = no result given. The list is not random: actives were taken first. Their share in the collection is about 2.7%.

SMILES | PAFAH2 FP inh | pPAFAH FP inh | ARFGAP1 inhibitor | PAFAH1B3 inh | ASAP1 GAP inh | PAFAH1B2 inh | PAFAH2 confirm
CCN(c1ccccc1)S(=O)(=O)c1ccc(OC)c(NC(=O)Cc2ccccc2OC)c1 | 30* | 1 | 9 | 7 | 1 | 0 | 16
COc1ccc(CCN=C(N)NS(=O)(=O)c2ccccc2)cc1 | 8 | 2 | 17 | -2 | 4 | 1 | ·
COc1cccc(/C=C/C(=O)OCC(=O)Nc2ccc(Cl)c(S(=O)(=O)N(C)C)c2)c1OC | 82* | 7 | -3 | -3 | -1 | -3 | 73*
O=C(COC(=O)c1cccc(F)c1)Nc1ccc2c(c1)OCCO2 | 31* | 9 | 0 | 3 | -4 | 2 | 27
O=C(Nc1ccc(-c2csc(Nc3ccccc3)n2)cc1)c1cc([N+](=O)[O-])cc(C(F)(F)F)c1 | 50* | 2 | 14 | 22 | 16 | 23 | -8
O=C(NC1CCCCC1)C(c1ccncc1)N(Cc1ccc2c(c1)OCO2)C(=O)c1cnsn1 (stereo not drawn) | 33* | -2 | -3 | 0 | -6 | 7 | 18
CCC(=O)Nc1ccc(-c2ccc(NC(=O)CC)c(OC)c2)cc1OC | -2 | 6 | 17 | 2 | -3 | 6 | ·
COc1ccc(OC)c(/C=C/C(=O)OCC(=O)Nc2ccc(Cl)c(S(=O)(=O)N(C)C)c2)c1 | 45* | -2 | 22 | -1 | 8 | 3 | 42*
COc1ccc(C2CC(c3ccccc3)=NN2C(=O)COC(=O)c2cc(S(=O)(=O)N3CCOCC3)ccc2Cl)cc1 (stereo not drawn) | 31* | -2 | 9 | -15 | 2 | -8 | 23
O=C(COC(=O)c1ccc(Cl)nc1)Nc1cc(S(=O)(=O)N2CCCCC2)ccc1Cl | 38* | 3 | -9 | 6 | 2 | 0 | 13
O=C(CC[C@H]1O[C@@H](n2ccc(=O)[nH]c2=O)[C@H](O)[C@@H]1O)N[C@H](Cc1ccccc1)C(=O)NCc1cccs1 | · | · | 9 | · | -1 | · | ·
COc1ccc(Br)cc1C1Nc2cccc3cccc(c23)N1 | 12 | 5 | -10 | 4 | -7 | -3 | ·
CC(=O)c1c(C)[nH]c(C(=O)OCC(=O)Nc2cccc(S(=O)(=O)N3CCCC3)c2)c1C | 37* | -9 | -6 | -5 | 1 | -6 | 15
O=C(OCc1nnc(-c2ccc(Cl)cc2)o1)c1ccc(O)cc1 | 75* | 7 | -5 | 2 | 1 | 1 | 68*
CCCCNC(=O)c1onc(CSc2ccccc2)c1C(=O)NCCCC | 5 | 5 | -17 | 3 | -2 | 5 | ·
Cc1ccc(S(=O)(=O)ON2C(=O)c3cccc4cccc(c34)C2=O)cc1 | 30* | 3 | 2 | 17 | -4 | 3 | 26
Cc1ccc(NC(=O)CSc2nc(O)cc(=O)n2-c2ccc(C)cc2)cc1 | 0 | -9 | 8 | -6 | -14 | -2 | ·
Cc1cc(C)c2c(-n3cccc3)c(C(=O)NNS(=O)(=O)c3ccccc3)sc2n1 | 1 | 4 | 5 | -5 | -4 | 5 | ·
O=C(NC1CCCCC1)C(c1ccncc1)N(CC1CCCO1)C(=O)C(F)(F)F (stereo not drawn) | 41* | -2 | -1 | 2 | -10 | 2 | 19
Cc1cn2c(=O)c3ncn(C4OC(CO)C(O)C4O)c3n(C)c2n1 (stereo not drawn) | · | · | 6 | · | 4 | · | ·
CCCCn1c(NC(=O)c2ccc(F)cc2)c(C#N)c2nc3ccccc3nc21 | · | 9 | · | · | · | · | ·
O=C1N(c2ccc3c(c2)OCCO3)C(c2ccccc2)C1(F)F (stereo not drawn) | 101* | 2 | -5 | 2 | 2 | 0 | -3
CC1=NOC(=O)/C1=C\c1ccc(-c2cccc(Cl)c2)o1 | 31* | 7 | · | 8 | · | 9 | 23
Clc1ccc(C2Nc3cccc4cccc(c34)N2)cc1 | -3 | 16 | 15 | 13 | -8 | 12 | ·
CN(C)c1nc(Oc2ccc(C(=O)OCC(=O)Nc3ccccc3)cc2)nc(N(C)C)n1 | 90* | 23 | 10 | 0 | 16 | 1 | 76*
SMILES | PAFAH2 FP inh | pPAFAH FP inh | ARFGAP1 inhibitor | PAFAH1B3 inh | ASAP1 GAP inh | PAFAH1B2 inh | PAFAH2 confirm
Cc1ccc2cccc(OC(=O)c3cccnc3Oc3ccccc3)c2n1 | · | · | -2 | · | 6 | · | ·
CC(NC(=O)COC(=O)c1ccc(CO)cc1)C1CC2CCC1C2 (stereo not drawn) | 68* | 1 | -5 | 2 | 3 | 2 | 64*
C[C@H](O)[C@@H]1CN2CCc3ccc(-c4ccc5c(c4)OCO5)cc3[C@@H]2C[C@@H]1N(C)C(=O)c1cccc(Cl)c1 | · | · | -7 | · | 4 | · | ·
O=C(C=Cc1ccc(O)c(O)c1)NCC(=O)NC(Cc1ccccc1)C(=O)O (stereo not drawn) | · | · | 1 | · | -10 | · | ·
CCCn1cc(C(=O)Nc2ccc(Oc3cccnc3)cc2)c2ccccc21 | · | · | 7 | · | -3 | · | ·
CCCNC(=O)COC(=O)c1ccc(Cl)c(S(=O)(=O)N2CCCC2)c1 | 34* | 9 | 14 | -1 | -1 | 1 | 16
O=C(COC(=O)c1ccc(OC(F)F)cc1)NCCC1=CCCCC1 | 41* | 22 | -2 | -2 | -10 | 1 | 15
COc1cccc(C(=O)OCC(=O)Nc2cc(C)on2)c1OC | 74* | 8 | -2 | 7 | -17 | 2 | 52*
CCCCNC(=O)c1ccccc1NC(=O)c1ccc2c(c1)OCO2 | 47* | -5 | 11 | 8 | 1 | 4 | 38*
COc1cc(C(C)=O)ccc1COc1ccc(C(=O)OCC(=O)NC(C)(C)C)cc1OC | 74* | 20 | 7 | -3 | -1 | -2 | 79*
Cc1ccc(S(=O)(=O)NCc2ccc(C(=O)N3CCN(c4ccccn4)CC3)cc2)cc1 | 0 | 9 | 1 | -6 | 9 | -5 | ·
CCOC(=O)c1ccc(NS(=O)(=O)c2ccc(-c3coc(C)n3)cc2)cc1 | -6 | 2 | -3 | 3 | 14 | 0 | ·
O=C(COc1ccc(F)cc1)Nc1nc(-c2cccnc2)cs1 | · | · | 2 | · | 12 | · | ·
O=C(N[C@H](Cc1ccccc1)C(=O)N1CCN(C(=O)N2CCOCC2)CC1)[C@H]1O[C@@H](n2ccc(=O)[nH]c2=O)[C@H](O)[C@@H]1O | · | · | -6 | · | 4 | · | ·
Cc1ccc(NC(=O)CSc2ncc(S(=O)(=O)c3ccccc3)c(=O)[nH]2)cc1C | 21 | 1 | 4 | 4 | -4 | 4 | ·
COc1cccc(NC(=O)COC(=O)c2ccc3c(c2)OCO3)c1 | 83* | · | 5 | -1 | 5 | 2 | 73*
CC1CCCN(c2cccc3c2S(=O)(=O)N(Cc2cccc(F)c2)[C@@H](C)[C@H](c2ccccc2)O3)C1 (stereo partly drawn) | · | · | 4 | · | -6 | · | ·
O=C(COc1cccc(C(F)(F)F)c1)Nc1ccccc1N1CCCCC1 | -5 | 4 | 13 | 8 | -8 | 2 | ·
C[C@H]1CN(S(=O)(=O)C(C)(C)C)[C@@H](CCO)/C1=C\c1ccccc1 | · | · | -4 | · | 1 | · | ·
Cc1ccc(S(=O)(=O)N2CCOCC2)cc1C(=O)OCC(=O)Nc1ccc2c(c1)OCO2 | 37* | 4 | 9 | 8 | -9 | 3 | 23
